ChEMBL document CHEMBL3045285, “Synthesis and insecticidal activities of novel anthranilic diamides containing modified N-pyridylpyrazoles” (2010)
≈ marks a conversion by molar mass, not a printed value.

How the values were obtained:
Format in all cases: functional
Plutella xylostella [1] = assay: Insecticidal activity against second-instar larval stage of Plutella xylostella (diamondback moth) in cabbage leaves assessed as mortality at 5 mg/l at 25 +/-1 degC treated for 3 secs before larva infestation measured after 2 days by leaf-dip method; conditions: 48 h
Procedure, shortened: (§1)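 Greenhouse-reared diamondback moth larvae tested by leaf-dip method at 25 ± 1 °C. Test solution made at 200 mg/L, then diluted with distilled water to working concentrations. Mortality scored dead/alive, corrected with Abbott's formula and expressed on a 0–100 scale.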

Mythimna separata [2] = assay: Insecticidal activity against fourth-instar larval stage of Mythimna separata (Oriental armyworm) in compound pretreated Zea mays L. Tangyu 10 leaves assessed as mortality at 200 mg/l at 25 +/-1 degC after 2 days
Procedure, shortened: (§2)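 Greenhouse-reared fourth-instar oriental armyworm larvae. Corn (Tangyu 10) leaves laid on moist filter paper in Petri dishes, sprayed with test solution (200 mg/L solution diluted in distilled water), then air-dried. Ten larvae per dish. Held at 25 ± 1 °C; mortality scored dead/alive 2 days post-treatment. Triplicate treatments, Abbott-corrected, 0–100 scale.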

Mythimna separata [3] = assay: Insecticidal activity against fourth-instar larval stage of Mythimna separata (Oriental armyworm) in compound pretreated Zea mays L. Tangyu 10 leaves assessed as mortality at 2.5 mg/l at 25 +/-1 degC after 2 days; procedure, shortened: as §2
Plutella xylostella [4] = assay: Insecticidal activity against second-instar larval stage of Plutella xylostella (diamondback moth) in cabbage leaves assessed as mortality at 10 mg/l at 25 +/-1 degC treated for 3 secs before larva infestation measured after 2 days by leaf-dip method; conditions: 48 h; procedure, shortened: as §1
Plutella xylostella [5] = assay: Insecticidal activity against second-instar larval stage of Plutella xylostella (diamondback moth) in cabbage leaves assessed as mortality at 0.5 mg/l at 25 +/-1 degC treated for 3 secs before larva infestation measured after 2 days by leaf-dip method; conditions: 48 h; procedure, shortened: as §1
Mythimna separata [6] = assay: Insecticidal activity against fourth-instar larval stage of Mythimna separata (Oriental armyworm) in compound pretreated Zea mays L. Tangyu 10 leaves assessed as mortality at 20 mg/l at 25 +/-1 degC after 2 days; procedure, shortened: as §2
Plutella xylostella [7] = assay: Insecticidal activity against second-instar larval stage of Plutella xylostella (diamondback moth) in cabbage leaves assessed as mortality at 0.125 mg/l at 25 +/-1 degC treated for 3 secs before larva infestation measured after 2 days by leaf-dip method; conditions: 48 h; procedure, shortened: as §1
Plutella xylostella [8] = assay: Insecticidal activity against second-instar larval stage of Plutella xylostella (diamondback moth) in cabbage leaves assessed as mortality at 20 mg/l at 25 +/-1 degC treated for 3 secs before larva infestation measured after 2 days by leaf-dip method; conditions: 48 h; procedure, shortened: as §1
Plutella xylostella [9] = assay: Insecticidal activity against second-instar larval stage of Plutella xylostella (diamondback moth) in cabbage leaves assessed as mortality at 2.5 mg/l at 25 +/-1 degC treated for 3 secs before larva infestation measured after 2 days by leaf-dip method; conditions: 48 h; procedure, shortened: as §1
Mythimna separata [10] = assay: Insecticidal activity against fourth-instar larval stage of Mythimna separata (Oriental armyworm) in compound pretreated Zea mays L. Tangyu 10 leaves assessed as mortality at 100 mg/l at 25 +/-1 degC after 2 days; procedure, shortened: as §2
Plutella xylostella [11] = assay: Insecticidal activity against second-instar larval stage of Plutella xylostella (diamondback moth) in cabbage leaves assessed as mortality at 25 +/-1 degC treated for 3 secs before larva infestation measured after 2 days by leaf-dip method; conditions: 48 h; procedure, shortened: as §1
Mythimna separata [12] = assay: Insecticidal activity against fourth-instar larval stage of Mythimna separata (Oriental armyworm) in compound pretreated Zea mays L. Tangyu 10 leaves assessed as mortality at 5 mg/l at 25 +/-1 degC after 2 days; procedure, shortened: as §2
Mythimna separata [13] = assay: Insecticidal activity against fourth-instar larval stage of Mythimna separata (Oriental armyworm) in compound pretreated Zea mays L. Tangyu 10 leaves assessed as mortality at 10 mg/l at 25 +/-1 degC after 2 days; procedure, shortened: as §2
Plutella xylostella [14] = assay: Insecticidal activity against second-instar larval stage of Plutella xylostella (diamondback moth) in cabbage leaves assessed as mortality at 1 mg/l at 25 +/-1 degC treated for 3 secs before larva infestation measured after 2 days by leaf-dip method; conditions: 48 h; procedure, shortened: as §1
Plutella xylostella [15] = assay: Insecticidal activity against second-instar larval stage of Plutella xylostella (diamondback moth) in cabbage leaves assessed as mortality at 0.25 mg/l at 25 +/-1 degC treated for 3 secs before larva infestation measured after 2 days by leaf-dip method; conditions: 48 h; procedure, shortened: as §1
Mythimna separata [16] = assay: Insecticidal activity against fourth-instar larval stage of Mythimna separata (Oriental armyworm) in compound pretreated Zea mays L. Tangyu 10 leaves assessed as mortality at 50 mg/l at 25 +/-1 degC after 2 days; procedure, shortened: as §2

| Compound | mortality at 5 µg/mL (Plutella xylostella [1]) | mortality at 200 µg/mL (Mythimna separata [2]) | mortality at 2.5 µg/mL (Mythimna separata [3]) | mortality at 10 µg/mL (Plutella xylostella [4]) | mortality at 0.5 µg/mL (Plutella xylostella [5]) | mortality at 20 µg/mL (Mythimna separata [6]) | mortality at 0.125 µg/mL (Plutella xylostella [7]) | mortality at 20 µg/mL (Plutella xylostella [8]) | mortality at 2.5 µg/mL (Plutella xylostella [9]) | mortality at 100 µg/mL (Mythimna separata [10]) | LC50 (Plutella xylostella [11]) | mortality at 5 µg/mL (Mythimna separata [12]) | mortality at 10 µg/mL (Mythimna separata [13]) | mortality at 1 µg/mL (Plutella xylostella [14]) | mortality at 0.25 µg/mL (Plutella xylostella [15]) | mortality at 50 µg/mL (Mythimna separata [16]) |
| --- | --- | --- | --- | --- | --- | --- | --- | --- | --- | --- | --- | --- | --- | --- | --- | --- |
| CNC(=O)c1cc(Cl)cc(C)c1NC(=O)c1cc(Br)nn1-c1ncccc1Cl [CHLORANTRANILIPROLE] | 100% | 100% | 100% | 100% | 100% | 100% | 100% | 100% | 100% | 100% | 3.8 mg/L (≈ 7.87 µM) | 100% | 100% | 100% | 100% | 100% |
| CNC(=O)c1cc(Cl)cc(C)c1NC(=O)c1cc(CNC(=O)C(F)(F)F)nn1-c1ncccc1Cl | 100% | 100% | – | 100% | 40% | 100% | – | 100% | 100% | 100% | – | 40% | 100% | 80% | 0% | 100% |
| CNC(=O)c1cc(Cl)cc(C)c1NC(=O)c1cc(CN=[N+]=[N-])nn1-c1ncccc1Cl | 100% | 100% | 40% | 100% | 100% | 100% | 45% | 100% | 100% | 100% | – | 100% | 100% | 100% | 75% | 100% |
| CNC(=O)c1cc(C(=O)Nc2c(C)cc(Cl)cc2C(=O)NC(C)(C)C)n(-c2ncccc2Cl)n1 | 100% | 100% | – | 100% | 85% | 100% | 0% | 100% | 100% | 100% | – | 40% | 100% | 100% | 30% | 100% |
| CC(=O)OCc1cc(C(=O)Nc2c(C)cc(Cl)cc2C(=O)NC2CC2)n(-c2ncccc2Cl)n1 | 100% | 100% | – | 100% | 40% | 100% | – | 100% | 90% | 100% | – | – | 0% | 60% | 0% | 100% |
| CC(=O)OCc1cc(C(=O)Nc2c(C)cc(Cl)cc2C(=O)NC(C)(C)C)n(-c2ncccc2Cl)n1 | 100% | 100% | – | 100% | 50% | 100% | 0% | 100% | 95% | 100% | – | 20% | 100% | 70% | 25% | 100% |
